Test results as given in ChEMBL document CHEMBL1153062, “Discovery of novel dual functional agent as PPARgamma agonist and 11beta-HSD1 inhibitor for the treatment of diabetes” (Bioorg Med Chem, 2009).
One block for each compound: values may come before it. Activity calls are given as the source filed them. The rule behind the calls is not given here.

What was measured:
[1] = tested on: Rattus norvegicus; assay: Hypoglycemic activity in monosodium L-glutamate-treated obese Wistar rat assessed as reduction in blood glucose level at 5 mg/kg, po for 4 weeks measured after 10 hrs post dose fasting; type: functional, organism-based; design: dose 5 mg/kg
Method in brief: (§1)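 Obesity model: MSG-lesioned Wistar rats (4 g/kg sc neonatally for 7 days), aged 11-12 months, randomized by body weight and serum TG. Dosed orally daily for 6 weeks. Blood glucose and serum TG measured weekly after a 10 h fast.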

[2] = tested on: Mus musculus; assay: Hypolipidemic activity in KK-Ay mouse assessed as reduction in serum triglyceride level at 10 mg/kg, po for 6 weeks measured after 4 hrs post dose fasting; type: functional, organism-based; design: dose 10 mg/kg
Method in brief: (§2)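 KKAy mice (n = 10) randomized by body weight and fed glucose. Dosed orally in 0.25% CMC-Na or vehicle for 6 weeks; blood glucose measured twice weekly. At end, fasted 4 h before sacrifice; blood taken for glucose and serum TG.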

[3] = tested on: Rattus norvegicus; assay: Hypolipidemic activity in monosodium L-glutamate-treated obese Wistar rat assessed as reduction in serum triglyceride level at 5 mg/kg, po for 6 weeks measured after 10 hrs post dose fasting; type: functional, organism-based; design: dose 5 mg/kg; method in brief: as §1
[4] = tested on: Rattus norvegicus; assay: Adipogenic activity in monosodium L-glutamate-treated obese Wistar rat assessed as decrease in total fat mass at 5 mg/kg, po after 6 weeks; type: functional, organism-based; design: dose 5 mg/kg
Method in brief: (§3)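 Obesity model: newborn Wistar rats given MSG 4 g/kg subcutaneously for 7 days from day 2 of life, weaned day 21. At 11-12 months, randomized by body weight and serum TG. Dosed orally daily for 6 weeks. Body weight measured weekly. At sacrifice, organ weights, body fat, visceral and subcutaneous fat weighed; liver triglyceride content assessed.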

[5] = tested on: Rattus norvegicus; assay: Adipogenic activity in monosodium L-glutamate-treated obese Wistar rat assessed as reduction in liver triglyceride content at 5 mg/kg, po after 6 weeks; type: functional, organism-based; design: dose 5 mg/kg; method in brief: as §3
[6] = tested on: 3T3-L1; assay: Induction of adipogenesis in mouse 3T3L1 assessed as increase in triglyceride level at 0.1 uM after 5 days relative to control; type: functional
Method in brief: (§4)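 Confluent 3T3-L1 preadipocytes (DMEM, 10% newborn bovine serum) differentiated with 1 µM dexamethasone, 0.5 mM IBMX and 1.0 µg/ml insulin in DMEM with 5% NBS. Compound present at 0.1 or 1 µM; medium changed every 2 days over 5 days. Triglyceride normalized to protein in sonicated homogenates; expressed as % change versus vehicle control.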

[7] = tested on: 3T3-L1; assay: Induction of adipogenesis in mouse 3T3L1 assessed as increase in triglyceride level at 1 uM after 5 days relative to control; type: functional; method in brief: as §4
[8] = molecular target: T1, Peroxisome proliferator-activated receptor gamma (Homo sapiens, UniProt P37231); assay: Agonist activity at human PPARgamma expressed in U2OS cells by luciferase transactivation assay; type: functional, cell-based
T1 sequence (P37231 whole entry): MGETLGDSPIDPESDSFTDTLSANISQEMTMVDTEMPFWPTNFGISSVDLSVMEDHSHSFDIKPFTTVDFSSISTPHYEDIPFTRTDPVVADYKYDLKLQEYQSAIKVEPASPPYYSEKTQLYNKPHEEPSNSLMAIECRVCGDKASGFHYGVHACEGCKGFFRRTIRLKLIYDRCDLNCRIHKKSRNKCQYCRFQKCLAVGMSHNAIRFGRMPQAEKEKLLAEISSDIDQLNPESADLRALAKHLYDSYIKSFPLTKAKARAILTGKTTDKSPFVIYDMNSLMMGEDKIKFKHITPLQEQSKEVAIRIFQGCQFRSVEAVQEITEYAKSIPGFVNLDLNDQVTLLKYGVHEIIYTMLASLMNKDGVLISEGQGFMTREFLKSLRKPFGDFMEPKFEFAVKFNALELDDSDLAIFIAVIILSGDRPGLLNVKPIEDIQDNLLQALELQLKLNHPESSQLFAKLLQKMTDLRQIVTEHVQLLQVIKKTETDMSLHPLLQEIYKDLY
Method in brief: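 Transfected U2OS cells (McCoy's 5A, 10% FBS) seeded the day before transfection. Each well received 60 ng DNA: hRXR, pCMV Gal, receptor expression vector and reporter. 24 h later, switched to 10% charcoal-stripped FBS DMEM and exposed to compound for 24 h (0.1% DMSO final). Luciferase normalized to galactosidase. EC50 from logistic dose-response fit; mean of at least three independent experiments.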

[9] = molecular target: T2, 11-beta-hydroxysteroid dehydrogenase 1 (Mus musculus, UniProt P50172); assay: Inhibition of mouse liver microsome 11betaHSD1 expressed in HEK293 cells assessed as conversion of [3H]cortisone into [3H]cortisol by scintillation proximity assay; type: cell-based
Method in brief: (§5)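 Enzyme source: microsomes from HEK-293 cells stably transfected with full-length murine 11β-HSD1 (G418 700 µg/ml selection). Incubated with NADPH and [3H]cortisone. [3H]cortisol captured by monoclonal antibody on protein A-coated SPA beads. IC50 from curve fitting; mean of at least three independent experiments. Kinetics: cortisone 1.6–62.5 nM, with or without 1 µM inhibitor.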

[10] = Apparent volume of distribution […] in Wistar rat at 10 mg/kg, iv; type: ADME, organism-based; design: dose 10 mg/kg, route intravenous; details: in vivo, read-out: Vz
Method in brief: (§6)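 Wistar rats (n = 4 per route) given 10 mg/kg by oral gavage or iv via penis vein. Formulation: PEG, DMSO and NaOH diluted in water. Plasma proteins precipitated with acetonitrile. Analysis by LC-MS/MS on a C18 column at 25 °C.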

[11] = Oral bioavailability in Wistar rat at 10 mg/kg; type: ADME, organism-based; details: in vivo; method in brief: as §6
[12] = tested on: Rattus norvegicus; assay: Hypoglycemic activity in monosodium L-glutamate-treated obese Wistar rat assessed as reduction in blood glucose level at 10 mg/kg, po for 4 weeks measured after 10 hrs post dose fasting; type: functional, organism-based; design: dose 10 mg/kg; method in brief: as §1
[13] = tested on: Mus musculus; assay: Hypoglycemic activity in KK-Ay mouse assessed as reduction in blood glucose level at 20 mg/kg, po […] measured after 4 hrs post dose fasting relative to vehicle treated control; type: functional; design: scale not given: the % may be the effect or the level left; method in brief: as §2
[14] = tested on: Rattus norvegicus; assay: Hypolipidemic activity in monosodium L-glutamate-treated obese Wistar rat assessed as reduction in serum triglyceride level at 10 mg/kg, po for 6 weeks measured after 10 hrs post dose fasting; type: functional; design: scale not given: the % may be the effect or the level left; method in brief: as §1
[15] = tested on: Mus musculus; assay: Hypolipidemic activity in KK-Ay mouse assessed as reduction in serum triglyceride level at 20 mg/kg, po for 6 weeks measured after 4 hrs post dose fasting; type: functional; design: scale not given: the % may be the effect or the level left; method in brief: as §2
[16] = tested on: Rattus norvegicus; assay: Adipogenic activity in monosodium L-glutamate-treated obese Wistar rat assessed as reduction in body weight at 10 mg/kg, po after 6 weeks; type: functional, organism-based; design: dose 10 mg/kg; method in brief: as §3
[17] = tested on: Rattus norvegicus; assay: Adipogenic activity in monosodium L-glutamate-treated obese Wistar rat assessed as decrease in subcutaneous fat weight at 10 mg/kg, po after 6 weeks; type: functional, organism-based; design: dose 10 mg/kg; method in brief: as §3
[18] = tested on: Rattus norvegicus; assay: Adipogenic activity in monosodium L-glutamate-treated obese Wistar rat assessed as decrease in visceral fat weight at 10 mg/kg, po after 6 weeks; type: functional, organism-based; design: dose 10 mg/kg; method in brief: as §3
[19] = tested on: Rattus norvegicus; assay: Adipogenic activity in monosodium L-glutamate-treated obese Wistar rat assessed as decrease in total fat mass at 10 mg/kg, po after 6 weeks relative to control; type: functional; design: scale not given: the % may be the effect or the level left; method in brief: as §3
[20] = tested on: Rattus norvegicus; assay: Adipogenic activity in monosodium L-glutamate-treated obese Wistar rat assessed as reduction in liver triglyceride content at 10 mg/kg, po after 6 weeks; type: functional, organism-based; design: dose 10 mg/kg; method in brief: as §3
[21] = molecular target: 11-beta-hydroxysteroid dehydrogenase 1 (Mus musculus) (UniProt P50172); assay: (§7) Inhibition of mouse liver microsome 11betaHSD1 reductase activity expressed in HEK293 cells by scintillation proximity assay; type: cell-based; method in brief: as §5
[22] = molecular target: T2, 11-beta-hydroxysteroid dehydrogenase 1; assay: as §7; type: cell-based; method in brief: as §5
[23] = molecular target: 11-beta-hydroxysteroid dehydrogenase 1 (Mus musculus) (UniProt P50172); assay: Competitive inhibition of mouse liver microsome 11betaHSD1 reductase activity expressed in HEK293 cells by Lineweaver-Burke double reciprocal plot analysis; type: cell-based
[24] = tested on: Rattus norvegicus; assay: AUC (infinity) in Wistar rat at 10 mg/kg, po; type: ADME, organism-based, Plasma; design: dose 10 mg/kg, route oral, time infinity; details: in vivo
Method in brief: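 Wistar rats (n = 4) got a single 10 mg/kg dose by oral gavage. Vehicle was PEG, DMSO and 120 mM NaOH diluted with water. Plasma was deproteinised with acetonitrile and methanol-water. Drug was quantified by LC-MS/MS on a C18 column at 25 °C.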

[25] = tested on: Rattus norvegicus; assay: AUC (infinity) in Wistar rat at 10 mg/kg, iv; type: ADME, organism-based, Plasma; design: time infinity, dose 10 mg/kg, route intravenous; details: in vivo
Method in brief: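 Wistar rats (n = 4) got a single 10 mg/kg intravenous injection via the penis vein. Vehicle was PEG, DMSO and 120 mM NaOH diluted with water. Plasma was deproteinised with acetonitrile and methanol-water. Drug was quantified by LC-MS/MS on a C18 column at 25 °C.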

[26] = Cmax in Wistar rat at 10 mg/kg, po after 1 hr; type: ADME, organism-based; design: dose 10 mg/kg, route oral; details: in vivo; method in brief: as §6
[27] = Tmax in Wistar rat at 10 mg/kg, po; type: ADME, organism-based; design: dose 10 mg/kg, route oral; details: in vivo; method in brief: as §6
[28] = Half life in Wistar rat at 10 mg/kg, po; type: ADME, organism-based; design: dose 10 mg/kg, route oral; details: in vivo; method in brief: as §6
[29] = Half life in Wistar rat at 10 mg/kg, iv; type: ADME, organism-based; design: dose 10 mg/kg, route intravenous; details: in vivo; method in brief: as §6
[30] = Volume of distribution at steady state in Wistar rat at 10 mg/kg, iv; type: ADME, organism-based; design: dose 10 mg/kg, route intravenous; details: in vivo, read-out: Vdss; method in brief: as §6
[31] = tested on: Rattus norvegicus; assay: Apparent volume of distribution during terminal phase in Wistar rat at 10 mg/kg, po; details: in vivo

T2 sequence (P50172 whole entry): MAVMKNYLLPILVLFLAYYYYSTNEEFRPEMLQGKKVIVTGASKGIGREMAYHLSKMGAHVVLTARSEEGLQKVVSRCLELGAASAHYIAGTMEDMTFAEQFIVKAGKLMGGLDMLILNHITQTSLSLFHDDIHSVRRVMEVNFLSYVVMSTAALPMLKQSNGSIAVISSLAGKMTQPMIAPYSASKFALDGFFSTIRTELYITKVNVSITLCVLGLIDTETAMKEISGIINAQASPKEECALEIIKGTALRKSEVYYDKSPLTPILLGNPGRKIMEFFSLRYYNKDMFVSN
Chain of 11-beta-hydroxysteroid dehydrogenase 1 (Mus musculus) (P50172 whole entry, looked up): as the sequence (P50172 whole entry) above

SMILES: CN(CCOc1ccc(CC2SC(=O)NC2=O)cc1)c1ccccn1 (stereo unspecified) [ROSIGLITAZONE]
Activity [1]: Active
Activity [2]: Active
Activity [3]: Active
Activity [4]: inactive
Activity [5]: inactive
Activity [6]: 22.05%
Activity [7]: 34.1%

SMILES: Cc1cccc(CN2CCN(c3cc(Oc4ccc(CC(C)(Oc5ccccc5)C(=O)O)cc4)nc(N)n3)CC2)c1 (stereo unspecified)
EC50 [8]: 4460 nM
IC50 [9]: 2370 nM
Activity [6]: -1.04%
Activity [7]: -2.33%

SMILES: CC(Cc1ccc(Oc2cc(N3CCN(c4cccc(Cl)c4)CC3)nc(N)n2)cc1)(Oc1ccccc1)C(=O)O (stereo unspecified)
EC50 [8]: 4470 nM
IC50 [9]: 1520 nM
Activity [6]: -19.32%
Activity [7]: -37.99%

SMILES: COc1ccccc1C(=O)N1CCN(c2cc(Oc3ccc(CC(C)(Oc4ccccc4)C(=O)O)cc3)nc(N)n2)CC1 (stereo unspecified)
EC50 [8]: ≥ 50000 nM
IC50 [9]: ≥ 10000 nM

SMILES: CC(Cc1ccc(Oc2cc(N3CCN(Cc4cccc5ccccc45)CC3)nc(N)n2)cc1)(Oc1ccccc1)C(=O)O (stereo unspecified)
EC50 [8]: 3500 nM
IC50 [9]: 2340 nM
Activity [6]: 0.45%
Activity [7]: 4.47%

The remaining compounds from weak to strong by IC50 [9], led by results:

EC50 [8]: 5540 nM
IC50 [9]: 1320 nM
SMILES: CC(Cc1ccc(Oc2cc(N3CCN(CC4CCCCC4)CC3)nc(N)n2)cc1)(Oc1ccccc1)C(=O)O (stereo unspecified)
Activity [6]: -30.21%
Activity [7]: -15.43%

EC50 [8]: 6360 nM
IC50 [9]: 850 nM
SMILES: CC(Cc1ccc(Oc2cc(N3CCN(Cc4ccc(C(C)(C)C)cc4)CC3)nc(N)n2)cc1)(Oc1ccccc1)C(=O)O (stereo unspecified)
Activity [6]: -1.99%
Activity [7]: -1.15%

Vd [10]: 2.5 L/kg
bioavailability [11]: 100%
EC50 [8]: 6620 nM
IC50 [9]: 710 nM
inhibition [21]: Dose-dependent effect
Ki [22]: 1000 nM
inhibition [23]: Active
AUC [24]: 5920 ng·h/mL
AUC [25]: 5150 ng·h/mL
Cmax [26]: 3790 ng/mL
Tmax [27]: 1 h
half-life [28]: 6.3 h
half-life [29]: 9 h
Vd [30]: 0.8 L/kg
Vz [31]: 1.6 L/kg
SMILES: CC(Cc1ccc(Oc2cc(N3CCN(Cc4ccccc4)CC3)nc(N)n2)cc1)(Oc1ccccc1)C(=O)O (stereo unspecified)
Activity [12]: Active
Activity [13]: 34%
Activity [14]: 21%
Activity [15]: 39.5%
Activity [16]: Active
Activity [17]: inactive
Activity [18]: inactive
Activity [19]: 12.5%
Activity [20]: Active
Activity [6]: -14.98%
Activity [7]: -20.5%

IC50 [9]: 15 nM
SMILES: CC1(C)[C@@H](O[C@H]2O[C@H](C(=O)O)[C@@H](O)[C@H](O)[C@H]2O[C@@H]2O[C@H](C(=O)O)[C@@H](O)[C@H](O)[C@H]2O)CC[C@]2(C)[C@H]3C(=O)C=C4[C@@H]5C[C@@](C)(C(=O)O)CC[C@]5(C)CC[C@@]4(C)[C@]3(C)CC[C@@H]12 [GLYCYRRHIZIN]
